Converted amounts (≈) assume the structure as drawn. Where only a bound is given, the exact number is not on record here.

Assay [1] is described as follows: Selectivity index, ratio of IC50 for african green monkey Vero cells to MIC for Mycobacterial tuberculosis H37Rv ATCC 27294. It counts as functional. The method in brief: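 SI calculated as IC50/MIC, where MIC (H37Rv, Alamar Blue microdilution in BACTEC 12B medium) is the lowest concentration cutting fluorescence 90% versus controls.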
Assay [2] concerns Mycobacterium tuberculosis. Briefly: Antitubercular activity against Mycobacterium tuberculosis H37Rv ATCC 27294 by microplate Alamar blue assay. The assay is classed as functional. The method in brief: (§1)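 M. tuberculosis H37Rv (ATCC 27294) in BACTEC 12B medium; broth microdilution, Microplate Alamar Blue readout. MIC taken as lowest concentration giving 90% reduction in fluorescence versus controls.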

Assay [3] deals with NCI-H460. Briefly: Cytotoxicity against human NCI-H460 cells at 20 ug/ml after 48 hrs by SRB assay. The assay is classed as functional. The method in brief: (§2)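 MCF7, NCI-H460 and SF-268 cells were kept in RPMI-1640 with 5% fetal bovine serum, then seeded and preincubated in microtiter plates. Compound was added at two fixed concentrations and incubated for 48 h. The endpoint was sulforhodamine B protein staining, reported as percent growth of treated cells relative to untreated controls.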

Assay [4] deals with MCF7. Briefly: Cytotoxicity against human MCF7 cells at 4 ug/ml after 48 hrs by SRB assay. It counts as functional. The procedure, abridged: as §2
The next assay relates to Vero. Briefly: Cytotoxicity against african green monkey Vero cells after 72 hrs by MTT assay. The assay is classed as cell-based, Chlorocebus sabaeus.
Assay [5] concerns SF-268. In words: Cytotoxicity against human SF268 cells at 4 ug/ml after 48 hrs by SRB assay. It counts as functional. The procedure, abridged:
as §2

For assay [6], the system named is NCI-H460. Briefly: Cytotoxicity against human NCI-H460 cells at 4 ug/ml after 48 hrs by SRB assay. It counts as functional. The procedure, abridged:
as §2

Assay [7] has as its system SF-268. In words: Cytotoxicity against human SF268 cells at 20 ug/ml after 48 hrs by SRB assay. The assay is classed as functional. The procedure, abridged:
as §2

For assay [8], the system named is MCF7. Briefly: Cytotoxicity against human MCF7 cells at 20 ug/ml after 48 hrs by SRB assay. The assay is classed as functional. The method in brief: as §2
In assay [9] the test system is Mycobacterium tuberculosis. Briefly: Antitubercular activity against Mycobacterium tuberculosis H37Rv ATCC 27294 at <0.2 ug/ml by microplate Alamar blue assay. The assay is classed as functional. The procedure, abridged: as §1

Turning to `c1ccc(Nc2c3ccccc3nc3oc4ccccc4c23)cc1`, the “Selectivity Index” value in assay [1] is on record as 1.15. This compound also returned a minimal inhibitory concentration (MIC) in [2] of 5.35 µg/mL (≈ 17.2 µM). Besides, the Activity with NCI-H460 [3] was 53%; with MCF7 [4], 118%; in the assay on SF-268 [5], 118%; in the assay with NCI-H460 [6], 104%; in the assay with SF-268 [7], 76%; in the assay with MCF7 [8], 44%. The half-inhibitory concentration (IC50) in the assay with Vero worked out at 6.14 µg/mL (≈ 19.8 µM).
For `CCOc1c2ccccc2nc2oc3ccccc3c12`, the “Selectivity Index” value in assay [1] is 7.18. Also, the MIC in [2] was determined as 1.44 µg/mL (≈ 5.47 µM). The Activity in the assay on NCI-H460 [3] amounted to 84%; in the assay on MCF7 [4], 99%; with SF-268 [5], 86%; in the assay with NCI-H460 [6], 92%; in the assay with SF-268 [7], 90%; in the assay with MCF7 [8], 77%. In the assay with Vero, the IC50 stood at 10.34 µg/mL (≈ 39.3 µM).
In turn, `CC(=O)c1ccc(Nc2c3ccccc3nc3oc4ccccc4c23)cc1` gave a minimal inhibitory concentration (MIC) in [2] of 14.6 µg/mL (≈ 41.3 µM). Also, the Activity with NCI-H460 [3] is 20%; in the assay with MCF7 [4], 106%; with SF-268 [5], 109%; with NCI-H460 [6], 64%; with SF-268 [7], 63%; in the assay on MCF7 [8] it was 49%.
As for `COc1ccc(Nc2c3ccccc3nc3oc4ccccc4c23)cc1`, the “Selectivity Index” value in [1] was 1.38. Also, the MIC in assay [2] is 2.63 µg/mL (≈ 7.73 µM). Further, the Activity came to 17% in the assay with NCI-H460 [3]; 109% with MCF7 [4]; 111% with SF-268 [5]; 83% in the assay on NCI-H460 [6]; 87% in the assay with SF-268 [7]; 35% in the assay on MCF7 [8]. The compound also registered an IC50 in the assay with Vero of 3.63 µg/mL (≈ 10.7 µM).
Compound `CC(=O)c1ccc(Oc2c3ccccc3nc3oc4ccccc4c23)cc1` registered an MIC in assay [2] of over 100 µg/mL. Further, the Activity is 62% in the assay with NCI-H460 [3]; 100% in the assay on MCF7 [4]; 104% in the assay on SF-268 [5]; 104% in the assay on NCI-H460 [6]; 100% in the assay on SF-268 [7]; 88% with MCF7 [8].
Take `Nc1c2ccccc2nc2oc3ccccc3c12`: the MIC in [2] is over 100 µg/mL. In addition, the Activity with NCI-H460 [3] turned out to be 107%; with MCF7 [4], 114%; in the assay on SF-268 [5] it was 84%; in the assay with NCI-H460 [6], 110%; with SF-268 [7], 72%; with MCF7 [8], 113%.
With `CNc1c2ccccc2nc2oc3ccccc3c12`, the “Selectivity Index” value in [1] was over 27.75. In [2], this compound had a minimum inhibitory concentration (MIC) of under 0.2 µg/mL. The Activity in the assay with NCI-H460 [3] stood at 99%; in the assay on MCF7 [4] it was 100%; in the assay with SF-268 [5] it was 98%; in the assay on NCI-H460 [6], 102%; with SF-268 [7], 86%; with MCF7 [8], 99%. The compound further registered an IC50 with Vero of 5.55 µg/mL (≈ 22.4 µM).
`CN(C)c1c2ccccc2nc2oc3ccccc3c12`: the “Selectivity Index” value in assay [1] is recorded as over 150. In assay [2], this compound yielded an MIC of under 0.2 µg/mL. For the same compound, the Activity in the assay on NCI-H460 [3] is 76%; in the assay on MCF7 [4], 87%; in the assay with SF-268 [5], 102%; in the assay on NCI-H460 [6] it was 108%; with SF-268 [7], 91%; in the assay on MCF7 [8] it was 48%. This compound also gave an IC50 in the assay on Vero of over 30 µg/mL.
With `COc1c2ccccc2nc2oc3ccccc3c12`, the “Selectivity Index” value in assay [1] is over 58.85. Besides, the “inhibition (INH)” value in [9] is given as 99%. In addition, the MIC in assay [2] is under 0.2 µg/mL. In addition, the Activity in the assay with NCI-H460 [3] is given as 68%; in the assay with MCF7 [4], 102%; in the assay with SF-268 [5], 98%; in the assay with NCI-H460 [6] it was 90%; in the assay on SF-268 [7], 98%; in the assay on MCF7 [8] it was 92%. Further, in the assay on Vero, the concentration for half-maximal inhibition (IC50) came to 11.77 µg/mL (≈ 47.2 µM).
In turn, `COc1cccc(Nc2c3ccccc3nc3oc4ccccc4c23)c1` gave an MIC in assay [2] of 17.8 µg/mL (≈ 52.4 µM). Further, the Activity in the assay on NCI-H460 [3] is 46%; with MCF7 [4], 107%; with SF-268 [5], 97%; in the assay on NCI-H460 [6], 99%; with SF-268 [7], 60%; in the assay with MCF7 [8], 84%.
Compound `c1ccc(Oc2c3ccccc3nc3oc4ccccc4c23)cc1` yielded a minimal inhibitory concentration (MIC) in assay [2] of over 100 µg/mL. In addition, the Activity is 91% in the assay on NCI-H460 [3]; 94% in the assay on MCF7 [4]; 108% in the assay on SF-268 [5]; 99% in the assay on NCI-H460 [6]; 108% in the assay on SF-268 [7]; 64% with MCF7 [8].
`CO[C@H]1/C=C/O[C@@]2(C)Oc3c(C)c(O)c4c(O)c(c(/C=N/N5CCN(C)CC5)c(O)c4c3C2=O)NC(=O)/C(C)=C\C=C\[C@H](C)[C@H](O)[C@@H](C)[C@@H](O)[C@@H](C)[C@H](OC(C)=O)[C@@H]1C` [RIFAMPIN]: the “Selectivity Index” value in [1] was 400. Further, the minimum inhibitory concentration (MIC) in assay [2] worked out at 0.125 µg/mL (≈ 0.152 µM). Besides, the IC50 in the assay on Vero worked out at 100 µg/mL (≈ 122 µM).
